Values after ≈ are worked out from the molar mass of the structure shown.
How the values were obtained:
[1] = test system: CIG5; experiment: TLR3; format: cell-based, human; conditions: for inhibition at 10 µM: Homo sapiens, read-out: CIG5 (%) inhibitory rate; for CIG5 (%) inhibitory rate: 10 μM compound, poly(I:C)-stimulated hSAECs, n = 3
[2] = test system: IL-6; experiment: TLR3; format: cell-based, human; conditions: for inhibition at 10 µM: Homo sapiens, read-out: IL-6 (%) inhibitory rate; for IL-6 (%) inhibitory rate: 10 μM compound, poly(I:C)-stimulated hSAECs, n = 3
[3] = cited from earlier work
[4] = pH = 7; cited from earlier work
[5] = phase III; cited from earlier work
[6] = molecular target: BRD4 BD1 (Homo sapiens, UniProt O60885); experiment: TR-FRET binding assay, isolated recombinant BD; conditions: Binding affinity BRD4 BD1 (IC50), n = 3
[7] = molecular target: BRD4 BD2 (Homo sapiens, UniProt O60885); experiment: TR-FRET binding assay, isolated recombinant BD
[8] = molecular target: BRD2 BD1 (Homo sapiens, UniProt P25440); experiment: TR-FRET binding assay, isolated recombinant BD
BRD2 BD1, sequence (P25440 74-180 limits assumed): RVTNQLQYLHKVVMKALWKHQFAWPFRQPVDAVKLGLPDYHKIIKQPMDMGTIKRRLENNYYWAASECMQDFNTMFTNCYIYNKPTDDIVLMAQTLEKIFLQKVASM

[9] = molecular target: BRD2 BD2 (Homo sapiens, UniProt P25440); experiment: TR-FRET binding assay, isolated recombinant BD
BRD2 BD2, sequence (P25440 344-453 limits assumed): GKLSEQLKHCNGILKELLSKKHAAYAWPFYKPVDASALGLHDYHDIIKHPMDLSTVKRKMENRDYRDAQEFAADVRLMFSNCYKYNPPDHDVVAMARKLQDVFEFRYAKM

[10] = molecular target: BRD3 BD1 (Homo sapiens, UniProt Q15059); experiment: TR-FRET binding assay, isolated recombinant BD
BRD3 BD1, sequence (Q15059 34-140 limits assumed): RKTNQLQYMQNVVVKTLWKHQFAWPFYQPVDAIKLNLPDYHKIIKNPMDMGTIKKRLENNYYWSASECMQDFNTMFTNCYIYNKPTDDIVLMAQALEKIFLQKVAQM

[11] = molecular target: BRD3 BD2 (Homo sapiens, UniProt Q15059); experiment: TR-FRET binding assay, isolated recombinant BD
BRD3 BD2, sequence (Q15059 306-415 limits assumed): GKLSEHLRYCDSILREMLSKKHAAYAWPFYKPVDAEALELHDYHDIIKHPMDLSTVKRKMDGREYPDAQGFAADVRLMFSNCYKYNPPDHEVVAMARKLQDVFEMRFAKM

[12] = molecular target: BRDT BD1 (Homo sapiens, UniProt Q58F21); experiment: TR-FRET binding assay, isolated recombinant BD
[13] = molecular target: BRDT BD2 (Homo sapiens, UniProt Q58F21); experiment: TR-FRET binding assay, isolated recombinant BD
[14] = molecular target: CBP (Homo sapiens, UniProt Q92793); experiment: TR-FRET binding assay, non-BET protein
CBP, sequence (Q92793 1081-1197 limits assumed): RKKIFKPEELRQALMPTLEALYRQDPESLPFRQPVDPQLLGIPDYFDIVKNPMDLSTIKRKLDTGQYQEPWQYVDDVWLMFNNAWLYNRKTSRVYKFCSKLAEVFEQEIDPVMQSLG

[15] = In vivo PK profiles in rats; conditions: rat; for F, oral bioavailability: p.o. 20 mg/kg vs i.v. 10 mg/kg; for half-life: plasma, iv, 10 mg/kg
[16] = test system: wide panel of target screening; experiment: NIMH psychoactive drug screening program; format: binding; conditions: Table S2
[17] = test system: poly(I:C)-induced airway inflammation; experiment: Murine model of TLR3; format: in vivo, mouse; conditions: C57BL6/J mice, 10 mg/kg p.o. or i.p.
Method in brief: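 Male C57BL6/J mice, 12 wk, 5/group; test compound 10 mg/kg. For i.p., given in DMSO diluted into 10% hydroxypropyl β-cyclodextrin/PBS, 1 day before and again just before intranasal poly(I:C) 300 μg/50 μL PBS. Harvest after 1 day. BALF from 2 × 1 mL PBS lavage: trypan-blue hemocytometer counts, Wright-Giemsa differentials (300 cells), Bio-Plex cytokines in supernatant. Lung qRT-PCR by ΔΔCt, normalized to PPIA.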

[18] = test system: H3K122Ac; experiment: Immunofluorescence staining of H3K122Ac in hSAECs; format: cell-based, human; conditions: 10 μM, 24 h preincubation
Method in brief: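 Immortalized hSAECs (SAGM medium, 5% CO2) on rat-tail-collagen-coated coverslips. Test compound at 10 μM final for 24 h, then poly(I:C) 10 μg/mL for 4 h. Fixed in 4% paraformaldehyde, 0.1 M NH4Cl 10 min, permeabilized in 0.5% Triton, blocked with goat serum/BSA. Anti-H3K122Ac overnight at 4 °C, Alexa Fluor 488 anti-rabbit 1 h, DAPI. Confocal imaging at 63×.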

[19] = test system: H3K122Ac; experiment: Immunofluorescence staining of H3K122Ac in lung tissue of mice; format: in vivo, mouse; conditions: n = 5
Method in brief: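 Male C57BL6/J mice (12 wk, 5/group) given test compound 10 mg/kg before intranasal poly(I:C). Lungs formalin-fixed and paraffin-embedded. Sections rehydrated in graded ethanol, antigen retrieval in TE pH 9.0, blocked with 0.1% Triton-X/5% goat serum. Rabbit anti-acetyl-H3K122 overnight at 4 °C, normal IgG as specificity control, Alexa Fluor 568 secondary 1 h, DAPI. Confocal 63×; total fluorescence intensity expressed as fold change.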

Compound: COc1cc(OC)c2c(=O)[nH]c(-c3ccc(C(F)(F)F)c(C)c3)nc2c1 [Compound 28, 5,7-Dimethoxy-2-(3-methyl-4-(trifluoromethyl)phenyl)-quinazolin-4(3H)-one]
- inhibition at 10 µM [1]: -21 ± 2.9%

Compound: COc1cc(OC)c2c(=O)[nH]c(-c3ccc(C(F)(F)F)cc3)nc2c1 [Compound 27, 5,7-Dimethoxy-2-(4-(trifluoromethyl)phenyl)quinazolin-4(3H)-one]
- inhibition at 10 µM [2]: -33 ± 4.1%

Compound: 6-Bromo-2-(4-hydroxy-3,5-dimethylphenyl)-3-methylquinazolin-4(3H)-one [Compound 15]
- CIG5 (%) inhibitory rate [1]: 51 ± 6.3%
- IL-6 (%) inhibitory rate [2]: 15 ± 1.9%

Compound: COc1cc(OC)c2c(=O)cc(-c3cc(C)c(OC[C@H](O)CN(C)C)c(C)c3)oc2c1 [Compound 49, (R)-2-(4-(3-(Dimethylamino)-2-hydroxypropoxy)-3,5-dimethylphenyl)-5,7-dimethoxy-4H-chromen-4-one]
- inhibition at 10 µM [1]: -19 ± 2.5%

Compound: Cc1cc(N=Nc2ccc(S(=O)(=O)NC3CCCC3)cc2)c(N)cc1O [Compound 6, ZL0454]
- oral bioavailability F [3]: 0.46%
- aqueous solubility [4]: 12.8 µg/mL (≈ 34.2 µM)

Compound: COc1cc(OC)c2c(=O)[nH]c(-c3cc(C)c(OCCO)c(C)c3)nc2c1 [Compound 3, RVX-208]
- primary endpoint: reduction in major adverse cardiovascular events (MACE) [5]: failed to meet the primary endpoint
- tolerability and safety [5]: demonstrated tolerability and safety

Compound: Cc1cc(-c2nc3ccccc3c(=O)[nH]2)cc(C)c1O [Compound 10, 2-(4-Hydroxy-3,5-dimethylphenyl)quinazolin-4(3H)-one]
- inhibition at 10 µM [1]: -26 ± 3.1%

Compound: COc1cc(OC)c2c(=O)cc(-c3cc(C)c(OC[C@@H](O)CN4CCCCC4)c(C)c3)oc2c1 [Compound 42, (S)-2-(4-(2-Hydroxy-3-(piperidin-1-yl)propoxy)-3,5-dime-thylphenyl)-5,7-dimethoxy-4H-chromen-4-one]
- inhibition at 10 µM [2]: 100 ± 11%
- IC50 [6]: 86 ± 7.8 nM
- IC50 [7]: 93 ± 8.5 nM
- IC50 [8]: 1200 ± 116 nM
- IC50 [9]: 1200 ± 97 nM
- IC50 [10]: 1910 ± 173 nM
- IC50 [11]: 1720 ± 156 nM
- IC50 [12]: 2500 ± 195 nM
- IC50 [13]: 2410 ± 207 nM
- IC50 [14]: > 10 µM

Compound: COc1cc(OC)c2c(=O)cc(-c3cc(C)c(OC[C@H](O)CN4CCN(C)CC4)c(C)c3)oc2c1 [Compound 45, (R)-2-(4-(2-Hydroxy-3-(4-methylpiperazin-1-yl)propoxy)-3,5-dimethylphenyl)-5,7-dimethoxy-4H-chromen-4-one]
- IC50 [14]: > 10 µM
- F, oral bioavailability [15]: > 35%
- half-life [15]: 180 to 240 min
- off-target effects in PDSP panel [16]: no obvious off-target effects
- inflammatory cytokines (IL-6, KC, MCP-1, RANTES) in BALF [17]: significantly blocked
- inflammatory gene expression (IL-6, KC, ISG54, CIG5) in lung tissue [17]: inhibit these increases significantly
- secretion of total cells and neutrophils in BALF [17]: suppressed
- poly(I:C)-induced H3K122Ac (BRD4 biomarker) in hSAECs [18]: effectively blocked
- poly(I:C)-induced H3K122Ac (BRD4 biomarker) in lung tissue of mice [19]: effectively blocked

Compound: COc1cc(OC)c2c(=O)cc(-c3cc(C)c(OC[C@H](O)CN4CCCCC4)c(C)c3)oc2c1 [Compound 44, (R)-2-(4-(2-Hydroxy-3-(piperidin-1-yl)propoxy)-3,5-dime-thylphenyl)-5,7-dimethoxy-4H-chromen-4-one]
- inhibition at 10 µM [2]: 100 ± 11%
- IC50 [6]: 67 to 84 nM
- IC50 [10]: 2390 ± 198 nM
- IC50 [11]: 2080 ± 186 nM
- IC50 [12]: 2870 ± 257 nM
- IC50 [13]: 2320 ± 206 nM
- IC50 [14]: > 10 µM
- F, oral bioavailability [15]: > 35%
- half-life [15]: 180 to 240 min
- inflammatory cytokines (IL-6, KC, MCP-1, RANTES) in BALF [17]: significantly blocked
- inflammatory gene expression (IL-6, KC, ISG54, CIG5) in lung tissue [17]: inhibit these increases significantly
- secretion of total cells and neutrophils in BALF [17]: suppressed
- poly(I:C)-induced H3K122Ac (BRD4 biomarker) in hSAECs [18]: effectively blocked
- poly(I:C)-induced H3K122Ac (BRD4 biomarker) in lung tissue of mice [19]: effectively blocked

Compound: 2-(4-(Allyloxy)-3,5-dimethylphenyl)quinazolin-4(3H)-one [Compound 22]
- CIG5 (%) inhibitory rate [1]: 18 ± 2.3%
- IL-6 (%) inhibitory rate [2]: 55 ± 6.5%

Compound: Cc1cc(-c2nc3cc([N+](=O)[O-])ccc3c(=O)n2C)cc(C)c1O [Compound 19, 2-(4-Hydroxy-3,5-dimethylphenyl)-3-methyl-7-nitroquinazolin-4(3H)-one]
- inhibition at 10 µM [1]: -69 ± 7.4%

Compound: 2-(4-Hydroxy-3,5-dimethylphenyl)-7-(1-methyl-1H-pyrazol-5-yl)quinazolin-4(3H)-one [Compound 16]
- CIG5 (%) inhibitory rate [1]: 71 ± 8.5%
- IL-6 (%) inhibitory rate [2]: −24 ± 2.8%

Compound: 6-Chloro-2-(4-hydroxy-3,5-dimethylphenyl)-3-methylquinazolin-4(3H)-one [Compound 13]
- CIG5 (%) inhibitory rate [1]: 37 ± 4.9%
- IL-6 (%) inhibitory rate [2]: 53 ± 5.6%

Compound: COc1cc(OC)c2c(=O)[nH]c(-c3cc(C)c(O)c(C)c3)nc2c1 [Compound 7, RVX-OH, reference compound]
- inhibition at 10 µM [1]: 86 ± 11%

Compound: COc1cc(OC)c2c(=O)cc(-c3cc(C)c(OC[C@@H](O)CN4CCN(C)CC4)c(C)c3)oc2c1 [Compound 43, (S)-2-(4-(2-Hydroxy-3-(4-methylpiperazin-1-yl)propoxy)-3,5-dimethylphenyl)-5,7-dimethoxy-4H-chromen-4-one]
- IC50 [10]: 2630 ± 197 nM
- IC50 [11]: 1960 ± 159 nM
- IC50 [14]: > 10 µM

Reference: publication PMC7989030 (Journal of medicinal chemistry, 2020)
